Measured values reported in ChEMBL document CHEMBL1150428, “CYP53A15 of Cochliobolus lunatus, a target for natural antifungal compounds” (J Med Chem, 2008).
≈ marks a conversion by molar mass, not a printed value.

Tests used:
Curvularia lunata [1] = test: Antifungal activity against Cochliobolus lunatus at 5 mM assessed as radial growth rate; assay type: functional
How it was run: (§1)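 C. lunatus m118 on agar plates in triplicate, each inhibitor at 5 mM alone or at 5 mM combined with 0.1 mM benzoic acid. Plates centrally inoculated with 7 mm mycelial disks taken from a 48 h solid culture. Radial growth rate (mm/h) from colony diameter over time. Initial growth inhibition time (h) is the time-axis intercept of the linear growth phase extrapolated to 7 mm diameter.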

Curvularia lunata [2] = test: Antifungal activity against Cochliobolus lunatus at 5 mM assessed as initial growth inhibition time; assay type: functional; how it was run: as §1
[3] = Inhibition of Cochliobolus lunatus CYP53A15 expressed in Escherichia coli; set-up: species or system Curvularia lunata
How it was run: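 His-tagged CYP53A15 from E. coli C43(DE3), Ni-NTA purified, reconstituted with rabbit liver NADPH-P450 reductase and DLPC in pH 7.4 phosphate. Reaction started with 1 mM NADPH and benzoate. para-Hydroxybenzoate formation quantified by HPLC of quenched reactions over time. Enzyme at 5 µM, inhibitors at 300 and 600 µM. Kinetic constants from simultaneous progress-curve analysis.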

Curvularia lunata [4] = test: Antifungal activity against Cochliobolus lunatus delta bph at 5 mM assessed as initial growth inhibition time; assay type: functional
How it was run: (§2)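 Δbph deletion strain of C. lunatus (bph gene replaced by hph, hygromycin-selected) on agar with 5 mM test compound, in triplicate. Plates centrally inoculated with 7 mm mycelial disks from a 48 h culture. Radial growth rate (mm/h) measured; initial growth inhibition time (h) taken as the intercept of the extrapolated linear growth phase at 7 mm.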

Curvularia lunata [5] = test: Antifungal activity against Cochliobolus lunatus delta bph at 5 mM assessed as radial growth rate; assay type: functional; how it was run: as §2
Curvularia lunata [6] = test: Antifungal activity against Cochliobolus lunatus; assay type: functional
How it was run: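 C. lunatus m118 (wild type). MIC, the lowest concentration preventing visible growth after overnight incubation, determined by the Radford method.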

Curvularia lunata [7] = test: Antifungal activity against Cochliobolus lunatus at 0.1 mM assessed as radial growth rate; assay type: functional; how it was run: as §1
Curvularia lunata [8] = test: Antifungal activity against Cochliobolus lunatus at 0.1 mM assessed as initial growth inhibition time; assay type: functional; how it was run: as §1

COc1cc(C=O)ccc1O [VANILLIN]
Activity (Curvularia lunata [1]): 0.55 millimeter/hr
Activity (Curvularia lunata [2]): 12 h
Ki [3]: 29.7 µM

C=CCc1ccc(O)c(OC)c1 [EUGENOL]
Activity (Curvularia lunata [1]): 0.57 millimeter/hr
Activity (Curvularia lunata [2]): 20 h
Ki [3]: 26.2 µM

Cc1ccc(C(C)C)c(O)c1 [THYMOL]
Ki [3]: 8.2 µM

C/C=C\c1ccc(O)c(OC)c1 [ISOEUGENOL]
Activity (Curvularia lunata [4]): >1800 h
Activity (Curvularia lunata [5]): 0 millimeter/hr
Activity (Curvularia lunata [1]): 0.29 millimeter/hr
Activity (Curvularia lunata [2]): 56 h
Ki [3]: 14.2 µM

O=C(O)c1ccccc1 [BENZOIC ACID]
Activity (Curvularia lunata [4]): >1800 h
Activity (Curvularia lunata [5]): 0 millimeter/hr
MIC (Curvularia lunata [6]): 5 mM (≈ 611 µg/mL)
Activity (Curvularia lunata [1]): 0.22 millimeter/hr
Activity (Curvularia lunata [7]): 0.55 millimeter/hr
Activity (Curvularia lunata [2]): 56 h
Activity (Curvularia lunata [8]): 12 h
